Experimental data reported in PMC2646813 (Journal of biomolecular screening, 2008).
Counter-ions that a name gives are not always drawn. Like-named read-outs stand apart in the source and are kept apart here.

Tests used:
PPARα-RXRα heterodimers = target: T1, PPARα-RXRα heterodimers (Mus musculus, UniProt P23204); test: Transactivation assay, acyl-CoA oxidase reporter; assay type: cell-based
T1 sequence (P23204 1-468): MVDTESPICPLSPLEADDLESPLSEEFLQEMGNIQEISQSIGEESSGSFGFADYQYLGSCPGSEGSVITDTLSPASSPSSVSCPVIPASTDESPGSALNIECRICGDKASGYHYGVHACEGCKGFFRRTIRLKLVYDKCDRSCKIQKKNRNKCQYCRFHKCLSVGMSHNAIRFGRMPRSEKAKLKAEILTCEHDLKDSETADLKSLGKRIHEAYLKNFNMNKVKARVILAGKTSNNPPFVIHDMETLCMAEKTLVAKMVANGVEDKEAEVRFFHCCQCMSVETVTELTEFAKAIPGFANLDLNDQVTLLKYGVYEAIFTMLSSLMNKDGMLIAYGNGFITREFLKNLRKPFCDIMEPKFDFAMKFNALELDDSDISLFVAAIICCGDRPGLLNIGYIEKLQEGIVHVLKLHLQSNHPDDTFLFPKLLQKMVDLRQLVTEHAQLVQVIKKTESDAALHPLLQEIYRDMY
T1 sequence (P28700 1-467 partner): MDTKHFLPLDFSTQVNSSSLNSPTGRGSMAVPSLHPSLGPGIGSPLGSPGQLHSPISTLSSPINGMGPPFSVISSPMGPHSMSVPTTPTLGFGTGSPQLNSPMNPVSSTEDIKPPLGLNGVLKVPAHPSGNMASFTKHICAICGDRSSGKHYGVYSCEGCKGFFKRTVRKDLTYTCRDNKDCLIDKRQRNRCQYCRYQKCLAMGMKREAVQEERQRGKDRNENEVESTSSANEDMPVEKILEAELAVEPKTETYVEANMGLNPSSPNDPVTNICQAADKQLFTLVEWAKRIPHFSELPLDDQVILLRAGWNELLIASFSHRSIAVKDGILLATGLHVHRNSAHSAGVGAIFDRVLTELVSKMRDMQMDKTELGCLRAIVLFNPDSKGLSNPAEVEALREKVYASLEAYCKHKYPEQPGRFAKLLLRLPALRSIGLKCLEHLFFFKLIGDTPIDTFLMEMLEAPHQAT
Procedure, shortened: (§1)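 COS-7 cells in 24-well plates transfected with 0.4 μg full-length pSG5-PPARα, alone or with pSG5-mRXRα; 0.4 μg PPRE3-TK-LUC reporter; 0.04 μg pRL-CMV. Then serum-free, glucose-free DMEM for 2 h. Compound (10 μM) added at 0 or 20 mM glucose, ±10 μM clofibrate, for 24 h. Firefly luciferase normalized to Renilla. Results given as percentage of clofibrate-induced PPARα activity, or percentage change from no-compound control; mean ± SEM, n = 3.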

PPARαΔAB [1] = target: T2, PPARαΔAB (Mus musculus, UniProt P23204); test: Circular dichroism, PPARα secondary structure; set-up: species or system murine; conditions: 20 mM glucose, 0.8 μM PPARαΔAB; mean ± SEM (n = 4)
T2 sequence (P23204 101-468 limits assumed): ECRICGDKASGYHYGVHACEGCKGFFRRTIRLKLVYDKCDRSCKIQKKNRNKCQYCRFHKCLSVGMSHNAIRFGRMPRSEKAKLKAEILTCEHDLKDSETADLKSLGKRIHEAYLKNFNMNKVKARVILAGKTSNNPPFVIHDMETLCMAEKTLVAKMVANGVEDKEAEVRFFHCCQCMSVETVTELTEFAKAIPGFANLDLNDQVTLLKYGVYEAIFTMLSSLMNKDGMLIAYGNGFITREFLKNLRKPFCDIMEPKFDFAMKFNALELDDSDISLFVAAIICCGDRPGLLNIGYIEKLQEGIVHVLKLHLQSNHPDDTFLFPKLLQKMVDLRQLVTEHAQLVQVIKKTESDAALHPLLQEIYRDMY
Procedure, shortened: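 Murine PPARαΔAB (N-terminal truncation), expressed in E. coli BL21(DE3)pLysS and purified, at 0.8 μM with 0 or 20 mM glucose. Ten CD scans averaged per spectrum. Secondary structure fractions estimated by SELCON3, CDSSTR and CONTIN/LL. Mean ± SEM, n = 4; Student's t-test.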

PPARαΔAB [2] = target: T2, PPARαΔAB; test: Primary drug-screening assay: restoration of BODIPY-C16-CoA; assay type: binding, murine; conditions: 20 mM glucose; for Recovery (ability to restore acyl-CoA binding): compound 1.25 μM, 10 nM BODIPY-C16-CoA, 200 nM PPARαΔAB
PPARα = target: T3, PPARα (Mus musculus, UniProt P23204); test: Transactivation assay, acyl-CoA oxidase reporter; assay type: cell-based; conditions: for Increase of PPARα transactivation (percentage change from no-compound control): basal, absence of glucose (Fig. 2C open bars); for Effect on clofibrate-induced PPARα transactivation: absence of glucose (Fig. 2D open bars)
T3 sequence (P23204 1-468): T1 sequence (P23204 1-468)
Procedure, shortened: as §1

PPARαΔAB [3] = target: T2, PPARαΔAB; test: PPARα binding assays to BODIPY-C16 fatty acid or fatty acyl-CoA; set-up: species or system murine; conditions: high glucose (20 mM)
Procedure, shortened: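 50 nM BODIPY-C16 or BODIPY-C16-CoA prebound to 100 nM murine PPARαΔAB, then titrated with glucose. Excitation 460 nm, emission 490–540 nm. Background-corrected maximal intensities expressed as percentage change in binding versus the no-glucose control.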

PPARαΔAB [4] = target: T2, PPARαΔAB; assay type: binding, murine
Procedure, shortened: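 Intrinsic aromatic fluorescence quenching. 0.1 μM murine PPARαΔAB in 20 mM glucose in PBS titrated with test compound. Excitation 280 nm, emission 300–380 nm. Corrected for buffer, compound fluorescence and solvent. Kd calculated from maximal intensities, with double-reciprocal plots. Mean ± SEM, n = 3–4.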

[5] = compound 10 μM, 10 μM clofibrate, 20 mM glucose (Fig. 2F)
[6] = read-out: Kd (binding affinity of PPARα for each compound), 0.1 μM PPARαΔAB in 20 mM glucose in PBS, mean ± SEM (n = 3–4)
[7] = compound 10 μM, 10 μM clofibrate

Row | SMILES | Kd (PPARαΔAB [4]) | Recovery (ability to restore acyl-CoA binding) (PPARαΔAB [2]) | Effect on clofibrate-induced PPARα-RXRα activity (PPARα-RXRα heterodimers; [5]) | other results
1 | OC[C@H]1OC(O)[C@H](O)[C@@H](O)[C@@H]1O (stereo partly drawn) [glucose] | – | – | – | Increase of transactivation by glucose over clofibrate alone (PPARα-RXRα heterodimers; 10 μM clofibrate, 20 mM glucose, PPARα-RXRα heterodimers (Fig. 2B)): 3- to 4 fold; Effect of glucose on basal transactivation (PPARα-RXRα heterodimers; 20 mM glucose, no other ligand (Fig. 2A)): increased activity; Turns (PPARαΔAB [1]): 20.2 ± 0.7%; Unordered (PPARαΔAB [1]): 30.7 ± 0.8 %; α-Helices Distorted, Hd (PPARαΔAB [1]): 10.8 ± 0.3 %; α-Helices Regular, Hr (PPARαΔAB [1]): 14.3 ± 0.3 %; β-Sheets Distorted, Sd (PPARαΔAB [1]): 8.8 ± 0.5 %; β-Sheets Regular, Sr (PPARαΔAB [1]): 14.4 ± 1.2 %; Decrease in BODIPY-C16-CoA fluorescence intensity (PPARαΔAB [2]; plate assay controls): ~ 30%; Increase of transactivation by glucose over clofibrate alone (PPARα; 10 μM clofibrate, 20 mM glucose, PPARα alone (Fig. 2B)): 3- to 4 fold; Effect of glucose on basal transactivation (PPARα; 20 mM glucose, no other ligand, PPARα alone (Fig. 2A)): no significant effect; Effect of glucose on BODIPY-C16 (fatty acid) binding to PPARα (PPARαΔAB [3]; 50 nM BODIPY-C16, 100 nM PPARαΔAB (Fig. 1D)): not affected; Effect of glucose on BODIPY-C16-CoA binding to PPARα (PPARαΔAB [3]; 50 nM BODIPY-C16-CoA, 100 nM PPARαΔAB (Fig. 1C, 1D)): significantly decreased
2 | CCOC(=O)[C@H](CCc1ccccc1)N[C@@H](C)C(=O)N1CCC[C@H]1C(=O)O [Enalapril maleate] | 26.3 ± 2.8 nM | 64.7% | – | –
3 | NC(=O)c1cnccn1 [Pyrazinamide] | 28.4 ± 2.3 nM | 68.6% | significantly decreased | –
4 | CN=C(N)NCCC[C@H](N)C(=O)O.Cl [Targinine hydrochloride, reference compound] | – | 67.5% | significantly decreased | Kd (PPARαΔAB [4]; [6]): 33.5 ± 3.5 nM; Increase of PPARα transactivation (percentage change from no-compound control) (PPARα; compound 10 μM): ≥ 50%
5 | NCCCC(=O)O [g-aminobutyric acid] | – | 85.5% | – | Kd (PPARαΔAB [4]; [6]): 29.5 ± 4.1 nM
6 | CCCC1O[C@@H]2C[C@H]3[C@@H]4CCC5=CC(=O)C=C[C@]5(C)[C@H]4[C@@H](O)C[C@]3(C)[C@]2(C(=O)CO)O1 (stereo partly drawn) [Budesonide] | 26.3 ± 3.2 nM | 82.0% | significantly decreased | –
7 | O=C1NS(=O)(=O)c2ccccc21 [Saccharin] | 22.5 ± 2 nM | 81.3% | – | Effect on clofibrate-induced PPARα transactivation (PPARα; [7]): significant increases
8 | Cc1ccc(C(=O)c2ccc(CC(=O)O)n2C)cc1 [Tolmetin sodium, reference compound] | 35.1 ± 3.7 nM | 97.1% | significantly decreased | Increase of PPARα transactivation (percentage change from no-compound control) (PPARα; compound 10 μM): ≥ 50%
9 | COc1cccc(OC)c1C(=O)N[C@@H]1C(=O)N2[C@@H]1SC(C)(C)[C@@H]2C(=O)O [methicillin sodium] | – | – | – | Direct binding to PPARα (change of intrinsic fluorescence) (PPARαΔAB [4]; 20 mM glucose): no binding
10 | NC(=O)c1ccccc1O [Salicylamide] | 25.8 ± 6 nM | 83.1% | – | –
11 | c1ccc(CC2=NCCN2)cc1 [Tolazoline hydrochloride] | 31.4 ± 3.6 nM | 73.9% | – | –
12 | CC(=O)N[C@@H]1[C@@H](O)[C@H](O)[C@@H](CO)O[C@@H]1O [Acetylglucosamine] | – | 63.8% | – | Kd (PPARαΔAB [4]; [6]): 33.3 ± 3 nM; Increase of PPARα transactivation (percentage change from no-compound control) (PPARα; compound 10 μM): ≥ 50%
13 | CC(=O)O[C@@H]1C[C@H]2C(C)(C)C(=O)C=C[C@]2(C)[C@H]2CC[C@@]3(C)[C@H](c4ccoc4)OC(=O)[C@H]4O[C@]43[C@@]21C [Gedunin] | 21.9 ± 1.8 nM | 62.3% | significantly decreased | Effect on clofibrate-induced PPARα-RXRα activity (PPARα-RXRα heterodimers; compound 10 μM, 10 μM clofibrate, absence of glucose (Fig. 2F)): significantly affected activity; Effect on basal PPARα-RXRα heterodimer activity (PPARα-RXRα heterodimers; compound 10 μM, with or without glucose (Fig. 2E)): decreased activity; Effect on clofibrate-induced PPARα transactivation (PPARα; [7]): decreases; Effect on basal PPARα activity (PPARα; compound 10 μM, with or without glucose (Fig. 2C)): significantly reduced
14 | CN1[C@@H]2CC[C@H]1C[C@@H](OC(=O)[C@H](CO)c1ccccc1)C2 [Hyoscyamine] | 14.8 ± 2.8 nM | 86.4% | – | –
